How the values were obtained:
[1] = target: Cannabinoid receptor 1 (Rattus norvegicus, UniProt P20272); assay: Binding affinity against G protein coupled Cannabinoid receptor 1 using [3H]WIN-55212-2 in rat cerebellum membranes; assay type: cell membranes, Membrane
In short: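 Rat cerebellum membranes washed in 50 mM Tris-HCl pH 7.4, resuspended at about 2 mg/mL protein. Incubated 90 min at 30 °C with 0.5 nM [3H]WIN55212-2 plus competitor in Tris/EDTA/MgCl2/5 mg/mL BSA buffer. Nonspecific binding defined with 10 µM SR141716A. Bound ligand separated by GF/C filtration and counted by scintillation. IC50 from curve fit, Ki by Cheng-Prusoff. Two to four experiments in triplicate.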

[2] = target: Cannabinoid receptor 2 (Homo sapiens, UniProt P34972); assay: Binding affinity against G protein coupled human Cannabinoid receptor 2 using [3H]CP-55940 in HEK293 EBNA transfected cells; assay type: cell-based
Sequence of Cannabinoid receptor 2 (P34972 whole entry): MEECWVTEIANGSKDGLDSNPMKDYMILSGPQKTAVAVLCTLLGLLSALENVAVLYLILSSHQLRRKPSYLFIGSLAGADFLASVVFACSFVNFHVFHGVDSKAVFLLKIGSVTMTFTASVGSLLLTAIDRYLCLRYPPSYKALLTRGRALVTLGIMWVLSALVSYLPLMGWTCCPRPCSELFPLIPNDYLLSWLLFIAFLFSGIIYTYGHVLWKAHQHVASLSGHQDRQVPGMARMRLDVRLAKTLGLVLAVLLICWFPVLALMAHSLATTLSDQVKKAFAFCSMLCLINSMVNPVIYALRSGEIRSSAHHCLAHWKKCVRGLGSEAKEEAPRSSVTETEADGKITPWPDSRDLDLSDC
In short: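 Incubated 90 min at 30 °C with 0.3 nM [3H]CP55940 plus competitor. Filtered and counted by scintillation. IC50 from curve fit, Ki by Cheng-Prusoff. Two to four experiments in triplicate.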

[3] = target: T1, Fatty-acid amide hydrolase 1 (Rattus norvegicus, UniProt P97612); assay: Inhibition of fatty acid amide hydrolase (FAAH) was determined using rat brain homogenates as the enzyme source and [3H]anandamide as substrate; assay type: tissue-based
T1 sequence (P97612 whole entry): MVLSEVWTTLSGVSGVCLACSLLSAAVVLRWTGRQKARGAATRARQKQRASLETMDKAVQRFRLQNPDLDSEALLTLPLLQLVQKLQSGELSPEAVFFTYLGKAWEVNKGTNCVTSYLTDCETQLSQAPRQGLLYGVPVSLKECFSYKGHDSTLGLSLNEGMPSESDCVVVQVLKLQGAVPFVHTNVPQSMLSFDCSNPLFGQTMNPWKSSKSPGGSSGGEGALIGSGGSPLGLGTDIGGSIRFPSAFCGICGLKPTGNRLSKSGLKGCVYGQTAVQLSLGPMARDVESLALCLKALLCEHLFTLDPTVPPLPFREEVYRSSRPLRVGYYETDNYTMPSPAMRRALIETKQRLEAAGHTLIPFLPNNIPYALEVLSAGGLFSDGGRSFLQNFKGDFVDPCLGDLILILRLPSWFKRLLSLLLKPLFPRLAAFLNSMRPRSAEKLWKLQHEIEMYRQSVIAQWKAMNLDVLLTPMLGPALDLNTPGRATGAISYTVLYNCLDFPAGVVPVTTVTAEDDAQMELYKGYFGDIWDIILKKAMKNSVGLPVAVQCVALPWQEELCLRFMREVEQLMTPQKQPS
In short: (§1)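 Rat brain homogenate without cerebellum, in 10 mM Tris-HCl/1 mM EDTA pH 7.6, incubated 10 min at 37 °C with compound (ethanol carrier). Substrate: anandamide 2 µM final with trace [3H]anandamide labelled in the ethanolamine, plus BSA. Stopped on ice with chloroform/methanol; [3H]ethanolamine in the aqueous phase counted. Eight concentrations from 0.5 to 100 µM, at least three experiments.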

[4] = target: T2, Fatty-acid amide hydrolase 1 (Rattus norvegicus) (UniProt P97612); assay: Inhibition of fatty acid amide hydrolase (FAAH) in rat brain homogenates; assay type: tissue-based; in short: as §1
T2 sequence (whole entry): T1 sequence (P97612 whole entry)

[5] = organism: Homo sapiens; assay: Inhibition of [3H]anandamide transport(ANT) in human lymphoma U937 cell; assay type: functional; details: U-937
In short: (§2)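 U937 cells (10^6/mL, RPMI 1640) preincubated 10 min at 37 °C with inhibitor, highest concentration tested 50 µM. Then [3H]anandamide 0.45 nM plus cold anandamide (100 nM final) added for 7 min. Stopped by GF/C filtration and washed with Krebs-HEPES; radioactivity counted. Nonspecific uptake measured at 4 °C. IC50 by curve fit; maximum inhibition is the % inhibition at 50 µM.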

[6] = organism: Homo sapiens; assay: Maximum Inhibition of anandamide transport(ANT) was determined against human lymphoma U937 cell at a dose of 50 uM; assay type: functional, U-937; in short: as §2
[7] = target: Transient receptor potential cation channel subfamily V member 1 (Rattus norvegicus, UniProt O35433); assay: Binding affinity against vanilloid receptor 1 (VR1) using [3H]RTX in rat spinal cord membranes; assay type: cell membranes, Membrane
Sequence of Transient receptor potential cation channel subfamily V member 1 (O35433 whole entry): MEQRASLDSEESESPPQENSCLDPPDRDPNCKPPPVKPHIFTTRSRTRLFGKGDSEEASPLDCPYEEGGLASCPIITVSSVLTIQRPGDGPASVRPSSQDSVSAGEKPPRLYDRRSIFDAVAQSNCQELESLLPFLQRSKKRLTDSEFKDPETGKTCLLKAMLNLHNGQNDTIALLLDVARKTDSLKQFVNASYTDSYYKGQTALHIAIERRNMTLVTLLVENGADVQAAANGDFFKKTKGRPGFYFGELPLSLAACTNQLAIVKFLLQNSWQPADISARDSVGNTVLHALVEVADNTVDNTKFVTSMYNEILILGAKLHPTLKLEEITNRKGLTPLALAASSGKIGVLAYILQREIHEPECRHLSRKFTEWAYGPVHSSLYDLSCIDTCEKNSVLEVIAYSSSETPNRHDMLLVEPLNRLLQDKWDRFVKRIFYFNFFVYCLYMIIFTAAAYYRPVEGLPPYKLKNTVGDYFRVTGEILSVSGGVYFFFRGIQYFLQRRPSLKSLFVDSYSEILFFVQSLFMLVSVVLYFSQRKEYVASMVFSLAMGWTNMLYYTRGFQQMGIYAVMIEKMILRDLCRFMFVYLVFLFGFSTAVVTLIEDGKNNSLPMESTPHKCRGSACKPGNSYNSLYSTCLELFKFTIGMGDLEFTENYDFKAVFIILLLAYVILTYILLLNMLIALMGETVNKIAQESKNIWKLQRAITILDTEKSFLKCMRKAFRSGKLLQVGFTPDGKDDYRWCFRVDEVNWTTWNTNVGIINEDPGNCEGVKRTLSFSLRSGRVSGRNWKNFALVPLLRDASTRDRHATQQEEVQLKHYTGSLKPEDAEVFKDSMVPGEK
In short: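 Rat spinal cord membranes (about 1 mg/mL protein) in HEPES/sucrose buffer pH 7.4 with 0.25 mg/mL BSA. Incubated 60 min at 37 °C with 25 pM [3H]RTX plus competitor; nonspecific binding defined with 1 µM RTX. Stopped on ice, α1-acid glycoprotein added, membranes pelleted and counted. Ki by Cheng-Prusoff. Two to four experiments in triplicate.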

[8] = target: T2, Fatty-acid amide hydrolase 1 (Rattus norvegicus); assay: Maximum Inhibition of fatty acid amide hydrolase (FAAH) was determined using rat brain homogenates at 100 uM
In short: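 Rat brain (minus cerebellum) homogenate in 10 mM Tris-HCl, 1 mM EDTA, pH 7.6, incubated 10 min at 37 °C with test agent or ethanol carrier. Substrate: 2 µM final anandamide with trace [3H]anandamide (ethanolamine label), 1% fatty acid free BSA. Stopped on ice plus chloroform/methanol. Aqueous-phase [3H]ethanolamine counted by scintillation. Inhibition read at 100 µM where IC50 fit failed.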

[9] = target: T1, Fatty-acid amide hydrolase 1; assay: Maximum Inhibition of fatty acid amide hydrolase (FAAH) was determined using rat brain homogenates at concentrations ranging from 0.5 to 100 uM; in short: as §1

Sequence of Cannabinoid receptor 1 (P20272 whole entry): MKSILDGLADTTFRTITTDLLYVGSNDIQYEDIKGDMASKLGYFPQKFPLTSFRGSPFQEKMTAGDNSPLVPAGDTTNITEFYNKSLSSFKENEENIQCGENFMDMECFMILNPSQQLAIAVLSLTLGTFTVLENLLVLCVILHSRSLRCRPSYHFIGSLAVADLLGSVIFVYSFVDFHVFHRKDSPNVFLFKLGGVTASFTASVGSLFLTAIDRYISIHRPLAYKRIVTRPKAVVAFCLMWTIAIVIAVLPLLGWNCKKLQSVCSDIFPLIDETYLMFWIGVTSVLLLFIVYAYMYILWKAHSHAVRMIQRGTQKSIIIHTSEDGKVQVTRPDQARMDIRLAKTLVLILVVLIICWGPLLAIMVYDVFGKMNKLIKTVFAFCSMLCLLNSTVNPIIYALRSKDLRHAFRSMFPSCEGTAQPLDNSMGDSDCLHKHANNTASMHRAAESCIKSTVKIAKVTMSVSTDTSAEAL

CCCCC/C=C\C/C=C\C/C=C\C/C=C\CCCC(=O)NCCc1cccs1
Ki [1]: 3 µM
Ki [2]: > 1 µM
IC50 [3]: 102 µM
Max inhibition [4]: 100%
IC50 [5]: 19 µM
Max inhibition [6]: >85%
Ki [7]: > 5 µM

CCCCC/C=C\C/C=C\C/C=C\C/C=C\CCCC(=O)NCc1cccs1
Ki [2]: > 10 µM
IC50 [3]: 112 µM
Max inhibition [4]: 100%
Max inhibition [6]: >85%

CCCCC/C=C\C/C=C\C/C=C\C/C=C\CCCC(=O)NC(C)Cc1ccsc1 (centres undefined)
Ki [1]: > 1 µM
Ki [2]: > 1 µM
IC50 [3]: > 120 µM
Max inhibition [4]: 37%
IC50 [5]: 21 µM
Max inhibition [6]: 78%
Ki [7]: < 5 µM

CCCCC/C=C\C/C=C\C/C=C\C/C=C\CCCC(=O)OCCc1cccs1
Ki [1]: > 1 µM
Ki [2]: > 5 µM
IC50 [3]: 24 µM
Max inhibition [4]: 68%
IC50 [5]: 12 µM
Max inhibition [6]: >85%
Ki [7]: > 5 µM

CCCCC/C=C\C/C=C\C/C=C\C/C=C\CCCC(=O)NCCc1ccsc1
Ki [1]: > 1 µM
Ki [2]: > 1 µM
IC50 [5]: 1.3 µM
Max inhibition [6]: 60%
Ki [7]: < 5 µM

CCCCC/C=C\C/C=C\C/C=C\C/C=C\CCCC(=O)NC(C)c1ccco1 (centres undefined)
Ki [1]: > 5 µM
Ki [2]: > 5 µM
IC50 [3]: 36 µM
Max inhibition [4]: 75%
IC50 [5]: 21 µM
Max inhibition [6]: >85%
Ki [7]: > 5 µM

CCCCC/C=C\C/C=C\C/C=C\C/C=C\CCCC(=O)OCc1ccco1
Ki [1]: > 5 µM
Ki [2]: > 5 µM
IC50 [3]: 53 µM
Max inhibition [4]: 100%
Max inhibition [6]: >85%

CCCCC/C=C\C/C=C\C/C=C\C/C=C\CCCC(=O)NC(C)Cc1cccs1 (centres undefined)
Ki [1]: > 1 µM
Ki [2]: > 1 µM
IC50 [3]: 15 µM
Max inhibition [4]: 36%
IC50 [5]: 22 µM
Max inhibition [6]: 66%
Ki [7]: < 5 µM

CCCCC/C=C\C/C=C\C/C=C\C/C=C\CCCC(=O)OCC1CCOC1 (centres undefined)
Ki [1]: > 5 µM
Ki [2]: > 10 µM
IC50 [3]: 113 µM
Max inhibition [4]: 100%
Max inhibition [6]: >85%

CCCCC/C=C\C/C=C\C/C=C\C/C=C\CCCC(=O)NCc1ccco1
Ki [1]: > 5 µM
Ki [2]: > 5 µM
IC50 [3]: 34 µM
Max inhibition [4]: 100%
Max inhibition [6]: >85%

CCCCC/C=C\C/C=C\C/C=C\C/C=C\CCCC(=O)NCC1CCCO1 (centres undefined)
Ki [1]: > 5 µM
Ki [2]: > 5 µM
IC50 [3]: 44 µM
Max inhibition [4]: 47%
Max inhibition [6]: >85%

CCCCC/C=C\C/C=C\C/C=C\C/C=C\CCCC(=O)OC(C)c1ccco1 (centres undefined)
Ki [1]: > 1 µM
Ki [2]: > 1 µM
IC50 [3]: > 120 µM
Max inhibition [8]: 45%
Max inhibition [6]: 70%
Ki [7]: > 5 µM

CCCCC/C=C\C/C=C\C/C=C\C/C=C\CCCC(=O)N(C)Cc1ccoc1
Ki [1]: > 1 µM
Ki [2]: > 1 µM
IC50 [3]: > 120 µM
IC50 [9]: 24 µM
IC50 [5]: 111 µM
Max inhibition [6]: >85%

CCCCC/C=C\C/C=C\C/C=C\C/C=C\CCCC(=O)OCCc1ccsc1
Ki [1]: > 1 µM
Ki [2]: > 5 µM
IC50 [3]: 28 µM
Max inhibition [4]: 100%
IC50 [5]: 26 µM
Max inhibition [6]: 75%
Ki [7]: > 5 µM

CCCCC/C=C\C/C=C\C/C=C\C/C=C\CCCC(=O)OCc1ccsc1
Ki [1]: > 5 µM
Ki [2]: > 5 µM
IC50 [3]: 84 µM
Max inhibition [4]: 100%
Max inhibition [6]: >85%

CCCCC/C=C\C/C=C\C/C=C\C/C=C\CCCC(=O)O[C@H](C)c1ccco1
Ki [1]: > 1 µM
Ki [2]: > 5 µM
IC50 [3]: > 120 µM
Max inhibition [8]: 19%
Max inhibition [6]: 37%
Ki [7]: > 5 µM

CCCCC/C=C\C/C=C\C/C=C\C/C=C\CCCC(=O)Nc1ccc(O)cc1
IC50 [3]: 3.7 µM
Max inhibition [4]: 100%
Max inhibition [6]: >85%

CCCCC/C=C\C/C=C\C/C=C\C/C=C\CCCC(=O)OCc1ccoc1
Ki [1]: > 5 µM
Ki [2]: > 5 µM
IC50 [3]: 103 µM
Max inhibition [4]: 100%
Max inhibition [6]: >85%

CCCCC/C=C\C/C=C\C/C=C\C/C=C\CCCC(=O)N(Cc1cccs1)Cc1cccs1
Ki [1]: > 1 µM
Ki [2]: > 1 µM
IC50 [5]: 16 µM
Max inhibition [6]: >85%
Ki [7]: > 5 µM

CCCCC/C=C\C/C=C\C/C=C\C/C=C\CCCC(=O)NCc1ccsc1
Ki [1]: > 1 µM
Ki [2]: > 1 µM
IC50 [3]: 12 µM
Max inhibition [4]: 76%
IC50 [5]: 5 µM
Max inhibition [6]: >85%
Ki [7]: > 5 µM

CCCCC/C=C\C/C=C\C/C=C\C/C=C\CCCC(=O)NCc1cccn1C
Max inhibition [6]: >85%

CCCCC/C=C\C/C=C\C/C=C\C/C=C\CCCC(=O)OCc1cccs1
Ki [1]: > 5 µM
Ki [2]: > 5 µM
IC50 [3]: 12 µM
Max inhibition [4]: 80%

CCCCC/C=C\C/C=C\C/C=C\C/C=C\CCCC(=O)NCc1ccoc1
Ki [1]: 4.7 µM
IC50 [3]: 30 µM
Max inhibition [4]: 100%
Max inhibition [6]: >85%

CCCCC/C=C\C/C=C\C/C=C\C/C=C\CCCC(=O)O[C@@H](C)c1ccco1
Ki [1]: > 1 µM
Ki [2]: > 5 µM
IC50 [3]: > 120 µM
Max inhibition [8]: 24%
Max inhibition [6]: 55%
Ki [7]: > 5 µM

CCCCC/C=C\C/C=C\C/C=C\C/C=C\CCCC(=O)NCCc1ccoc1
Ki [1]: > 1 µM
Ki [2]: 0.4 µM
IC50 [5]: 3.3 µM
Max inhibition [6]: >85%
Ki [7]: > 5 µM

CCCCC/C=C\C/C=C\C/C=C\C/C=C\CCCC(=O)NCCc1ccco1
Ki [1]: > 5 µM
Ki [2]: > 1 µM
IC50 [3]: > 120 µM
Max inhibition [8]: 38%
IC50 [5]: 12.8 µM
Max inhibition [6]: >85%
Ki [7]: > 5 µM

CCCCC/C=C\C/C=C\C/C=C\C/C=C\CCCCNCc1ccoc1
Ki [1]: > 1 µM
Ki [2]: > 1 µM
IC50 [3]: 29 µM
Max inhibition [4]: 57%
Max inhibition [6]: >85%
Ki [7]: > 5 µM

CCCCC/C=C\C/C=C\C/C=C\C/C=C\CCCC(=O)OCC1CCCO1 (centres undefined)
Ki [1]: > 5 µM
Ki [2]: > 5 µM
IC50 [3]: > 120 µM
Max inhibition [4]: 23%
Max inhibition [6]: >85%

CCCCC/C=C\C/C=C\C/C=C\C/C=C\CCCC(=O)SCc1ccco1
Ki [1]: > 5 µM
Ki [2]: > 5 µM
IC50 [3]: > 120 µM
Max inhibition [4]: 36%
IC50 [5]: 9 µM
Max inhibition [6]: >85%
Ki [7]: > 5 µM
